In ChEMBL document CHEMBL4732140, “Single-step fluorescent probes to detect decrotonylation activity of HDACs through intramolecular reactions” (Eur J Med Chem, 2021):
The source made the active and inactive calls. The rule behind the calls is not given here.

Legend:
[1] = target: NAD-dependent protein deacylase sirtuin-6 (Homo sapiens) (UniProt Q8N6T7); test: Substrate activity at recombinant human SIRT6 assessed as decrotonylation by measuring increase in fluorescence intensity at 10 uM in presence of NAD+ by fluorescence photometric method
Method in brief: (§1)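 Recombinantly expressed, purified sirtuin (40 ng/μl) incubated with probe (10 μM, from 5 mM DMSO stock) and NAD+ at 37 °C in 20 mM HEPES pH 8.0 with 1 mM MgCl2, 2.7 mM KCl, 150 mM NaCl. Fluorescence read with excitation 480 nm, emission 545 nm.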

[2] = target: NAD-dependent protein deacylase sirtuin-5, mitochondrial (Homo sapiens) (UniProt Q9NXA8); test: Substrate activity at recombinant human SIRT5 assessed as decrotonylation by measuring increase in fluorescence intensity at 10 uM in presence of NAD+ by fluorescence photometric method; method in brief: as §1
[3] = target: T1, NAD-dependent protein deacetylase sirtuin-2 (Homo sapiens) (UniProt Q8IXJ6); test: Substrate activity at recombinant human SIRT2 assessed as decrotonylation by measuring absorption peak for formation of N-NBD at 10 uM measured after 3 hrs in presence of NAD+ by UV-VS absorption spectra analysis
T1 sequence (whole entry): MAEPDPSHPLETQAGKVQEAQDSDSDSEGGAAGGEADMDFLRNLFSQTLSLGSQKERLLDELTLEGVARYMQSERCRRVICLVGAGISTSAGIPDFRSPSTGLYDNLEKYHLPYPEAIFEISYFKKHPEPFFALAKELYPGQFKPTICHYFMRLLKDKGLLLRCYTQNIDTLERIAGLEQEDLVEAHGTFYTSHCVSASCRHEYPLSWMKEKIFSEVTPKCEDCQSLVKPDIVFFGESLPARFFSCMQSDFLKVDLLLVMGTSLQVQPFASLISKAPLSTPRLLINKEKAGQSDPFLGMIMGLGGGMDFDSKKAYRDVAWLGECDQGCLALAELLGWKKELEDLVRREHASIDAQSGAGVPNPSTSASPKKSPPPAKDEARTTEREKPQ
Method in brief: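 Probe (10 μM, from 5 mM DMSO stock) reacted with recombinant purified Sirt2 (40 ng/μl) and 200 μM NAD+ in 20 mM HEPES pH 8.0 (1 mM MgCl2, 2.7 mM KCl, 150 mM NaCl) at 37 °C for 3 h. Absorbance spectra collected from 300 to 550 nm before and after the reaction.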

[4] = target: T2, NAD-dependent protein deacetylase sirtuin-1 (Homo sapiens) (UniProt Q96EB6); test: Substrate activity at recombinant human SIRT1 assessed as decrotonylation by measuring increase in fluorescence intensity at 10 uM in presence of NAD+ by fluorescence photometric method; method in brief: as §1
T2 sequence (whole entry): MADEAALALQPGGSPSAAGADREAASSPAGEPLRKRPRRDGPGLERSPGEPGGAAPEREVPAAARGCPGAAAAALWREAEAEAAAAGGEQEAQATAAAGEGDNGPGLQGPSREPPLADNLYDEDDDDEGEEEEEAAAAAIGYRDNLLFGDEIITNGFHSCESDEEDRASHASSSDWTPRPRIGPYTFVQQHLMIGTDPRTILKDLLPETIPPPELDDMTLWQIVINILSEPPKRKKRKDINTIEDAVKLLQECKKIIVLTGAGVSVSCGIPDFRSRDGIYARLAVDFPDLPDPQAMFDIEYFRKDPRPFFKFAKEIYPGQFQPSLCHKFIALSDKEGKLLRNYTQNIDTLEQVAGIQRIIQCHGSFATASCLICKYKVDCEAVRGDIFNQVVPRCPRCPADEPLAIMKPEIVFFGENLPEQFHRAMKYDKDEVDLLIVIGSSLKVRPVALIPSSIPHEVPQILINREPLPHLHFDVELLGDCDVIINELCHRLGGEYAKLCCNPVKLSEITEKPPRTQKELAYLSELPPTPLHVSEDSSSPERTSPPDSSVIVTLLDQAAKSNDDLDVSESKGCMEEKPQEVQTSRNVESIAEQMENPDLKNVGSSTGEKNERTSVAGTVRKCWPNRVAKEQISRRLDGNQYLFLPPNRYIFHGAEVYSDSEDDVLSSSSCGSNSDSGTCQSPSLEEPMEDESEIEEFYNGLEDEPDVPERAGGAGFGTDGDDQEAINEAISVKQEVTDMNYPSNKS

[5] = Binding affinity to histidine at 10 uM by fluorescence photometric method
Method in brief: (§2)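 Interferent test: probe at 10 μM treated with each species (amino acids, butylamine) at 100 μM, no enzyme; fluorescence spectra of the reaction mixtures recorded (excitation 480 nm).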

[6] = target: T1, NAD-dependent protein deacetylase sirtuin-2 (Homo sapiens); test: Substrate activity at recombinant human SIRT2 assessed as decrotonylation by measuring increase in fluorescence intensity at 10 uM measured after 3 hrs in presence of NAD+ by fluorescence photometric method relative to control
Method in brief: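 Probe (10 μM) incubated 3 h at 37 °C with recombinant Sirt2 (40 ng/μl) and 200 μM NAD+ in 20 mM HEPES pH 8.0 with salts. Emission scanned 510–600 nm (excitation 480 nm, slit 5 nm). Signal compared with controls lacking enzyme and/or NAD+, and with probe alone; fold increase derived.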

[7] = target: T1, NAD-dependent protein deacetylase sirtuin-2 (Homo sapiens); test: Substrate activity at recombinant human SIRT2 assessed as decrotonylation by measuring increase in fluorescence intensity at 10 uM in presence of NAD+ by fluorescence photometric method; conditions: time hrs <=3, TDE = time-dependent effect; method in brief: as §1
[8] = Binding affinity to cysteine at 10 uM by fluorescence photometric method; method in brief: as §2
[9] = target: T3, NAD-dependent protein deacetylase sirtuin-3, mitochondrial (Homo sapiens) (UniProt Q9NTG7); test: Substrate activity at recombinant human SIRT3 assessed as decrotonylation by measuring increase in fluorescence intensity at 10 uM in presence of NAD+ by fluorescence photometric method; method in brief: as §1
T3 sequence (whole entry): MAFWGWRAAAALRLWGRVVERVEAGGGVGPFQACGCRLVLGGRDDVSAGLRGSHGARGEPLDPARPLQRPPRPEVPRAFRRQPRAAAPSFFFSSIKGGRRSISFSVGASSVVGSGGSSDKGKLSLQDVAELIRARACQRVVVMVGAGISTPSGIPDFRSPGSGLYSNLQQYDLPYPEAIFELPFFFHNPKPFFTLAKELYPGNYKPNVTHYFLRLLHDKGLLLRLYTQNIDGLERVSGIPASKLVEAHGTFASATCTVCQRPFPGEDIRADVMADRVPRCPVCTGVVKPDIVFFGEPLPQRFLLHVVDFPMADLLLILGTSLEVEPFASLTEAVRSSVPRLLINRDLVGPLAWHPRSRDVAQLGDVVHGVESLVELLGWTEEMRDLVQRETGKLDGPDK

[10] = Binding affinity to lysine at 10 uM by fluorescence photometric method; method in brief: as §2

Chain of NAD-dependent protein deacylase sirtuin-6 (Homo sapiens) (Q8N6T7 whole entry): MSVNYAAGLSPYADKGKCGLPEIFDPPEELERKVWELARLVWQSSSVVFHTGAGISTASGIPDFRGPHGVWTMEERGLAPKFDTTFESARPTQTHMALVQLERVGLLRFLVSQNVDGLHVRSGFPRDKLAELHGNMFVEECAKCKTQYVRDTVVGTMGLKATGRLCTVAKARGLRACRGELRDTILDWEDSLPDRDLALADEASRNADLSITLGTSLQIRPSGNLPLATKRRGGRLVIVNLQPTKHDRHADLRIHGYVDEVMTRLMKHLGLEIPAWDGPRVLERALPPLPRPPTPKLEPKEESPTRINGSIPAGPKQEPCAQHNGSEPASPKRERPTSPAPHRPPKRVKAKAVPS
Chain of NAD-dependent protein deacylase sirtuin-5, mitochondrial (Homo sapiens) (Q9NXA8 37-310 limits assumed): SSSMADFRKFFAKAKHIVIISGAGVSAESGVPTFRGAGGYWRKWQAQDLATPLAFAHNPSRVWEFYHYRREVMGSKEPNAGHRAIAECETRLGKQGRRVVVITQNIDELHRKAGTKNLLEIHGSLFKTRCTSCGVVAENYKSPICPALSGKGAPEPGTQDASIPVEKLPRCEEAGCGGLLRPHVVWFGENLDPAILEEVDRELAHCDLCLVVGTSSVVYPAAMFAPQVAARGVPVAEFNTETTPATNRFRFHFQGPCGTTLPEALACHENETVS

C/C=C/C(=O)NCCCC[C@H](NC(=O)OC(C)(C)C)C(=O)NCCOCCOc1ccc([N+](=O)[O-])c2nonc12
Activity [1]: inactive | Activity [2]: inactive | Activity [3]: 480 nm | Activity [4]: Active | Activity [5]: inactive | fold change (FC) [6]: 5 | Activity [7]: Tde | Activity [8]: inactive | Activity [9]: inactive | Activity [10]: inactive

C/C=C/C(=O)NCCCC[C@H](NC(=O)CNC(=O)[C@H](CC(C)C)NC(C)=O)C(=O)NCCOCCOc1ccc([N+](=O)[O-])c2nonc12
Activity [1]: inactive | Activity [2]: inactive | Activity [4]: Active | Activity [9]: inactive
